{
  "source": "paper PMC2099187",
  "about": "(The Journal of Cell Biology, 2007)",
  "key": {"[1]": {"molecular_target": "T1, recombinant human (rh) ECE-1 (Homo sapiens, UniProt P42892)", "T1 sequence (P42892 1-770)": "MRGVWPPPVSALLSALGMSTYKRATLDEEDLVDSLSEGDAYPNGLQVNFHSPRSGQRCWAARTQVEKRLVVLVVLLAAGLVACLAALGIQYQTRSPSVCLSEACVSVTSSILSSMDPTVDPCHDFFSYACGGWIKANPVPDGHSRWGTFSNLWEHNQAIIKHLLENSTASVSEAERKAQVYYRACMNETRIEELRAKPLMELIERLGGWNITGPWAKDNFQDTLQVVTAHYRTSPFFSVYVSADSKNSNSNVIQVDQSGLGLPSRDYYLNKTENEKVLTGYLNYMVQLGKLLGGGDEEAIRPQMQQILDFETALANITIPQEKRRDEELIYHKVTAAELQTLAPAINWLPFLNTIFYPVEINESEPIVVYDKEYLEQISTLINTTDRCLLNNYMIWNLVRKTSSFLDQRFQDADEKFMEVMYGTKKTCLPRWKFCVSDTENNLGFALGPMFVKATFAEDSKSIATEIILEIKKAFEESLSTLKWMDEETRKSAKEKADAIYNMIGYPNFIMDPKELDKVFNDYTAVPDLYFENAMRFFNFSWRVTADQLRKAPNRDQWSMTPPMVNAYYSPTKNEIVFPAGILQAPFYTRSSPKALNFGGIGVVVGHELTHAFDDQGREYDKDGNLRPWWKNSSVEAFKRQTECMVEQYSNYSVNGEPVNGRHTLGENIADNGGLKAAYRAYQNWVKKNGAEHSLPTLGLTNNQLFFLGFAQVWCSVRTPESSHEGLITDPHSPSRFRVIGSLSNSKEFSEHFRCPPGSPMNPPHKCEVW", "experiment": "Peptide degradation by rhECE-1", "format": "biochemical", "conditions": "for Degradation of peptide by 83 nM rhECE-1 at pH 5.5 or 7.4: 50 mM MES-KOH pH 5.5 or 50 mM Tris-HCl pH 7.4, up to 480 min", "outline": "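Where used, the ECE-1 inhibitor (100 μM) was preincubated with enzyme on ice for 30 min at matching pH before substrate was added. Products were resolved by reversed-phase HPLC and identified by MALDI TOF/TOF mass spectrometry.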"}, "HEK-CLR-RAMP1 cells [2]": {"test_system": "HEK-CLR-RAMP1 cells", "experiment": "Endocytosis and degradation of internalized 125I-His8-CGRP", "format": "cell-based, human", "conditions": "30 min after internalization; SM-19712 10 μM, bafilomycin A1 0.15 or 1 μM"}, "[3]": {"test_system": "HEK-CLR-RAMP1+βARR2-GFP cells", "experiment": "Trafficking and colocalization of β-arrestin2-GFP and CLR/RAMP1", "format": "cell-based, human", "conditions": "recovery up to 4 h in CGRP-free medium", "outline": "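HEK-CLR-RAMP1 cells transiently transfected with β-arrestin2-GFP had surface CLR (HA11) and RAMP1 (Myc) labelled. Cells were given CGRP (2 min to 1 h), washed, and recovered in CGRP-free medium for 1–4 h. SM-19712 10 μM, bafilomycin A1 0.15 or 1 μM, or DMSO was preincubated 20–60 min and kept throughout. After PFA fixation and confocal imaging, β-arrestin2/CLR endosomal colocalization coefficient was measured at 4 h recovery.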"}, "HEK cells": {"test_system": "HEK cells", "experiment": "BK-induced Ca2+ signaling, desensitization and resensitization", "format": "cell-based, human", "conditions": "SM-19712 10 μM; for Effect on response to a single BK challenge ([Ca2+]i): BK 100 nM, thiorphan 1 μM, phosphoramidon 1 μM", "outline": "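HEK cells with native B2R were loaded with Fura-2AM and [Ca2+]i read at 37°C, on coverslips or in suspension. Cells were preincubated with BK 100 nM or vehicle (10 min, 37°C), washed, recovered 0–120 min, then rechallenged with BK 100 nM. SM-19712 10 μM, bafilomycin A1 0.15 or 1 μM, or DMSO was preincubated 20–60 min and kept in buffers throughout.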"}, "CLR/RAMP1": {"molecular_target": "CLR/RAMP1 (Rattus norvegicus, UniProt Q63118+Q9JJ74)", "sequence (Q63118 24-464)": "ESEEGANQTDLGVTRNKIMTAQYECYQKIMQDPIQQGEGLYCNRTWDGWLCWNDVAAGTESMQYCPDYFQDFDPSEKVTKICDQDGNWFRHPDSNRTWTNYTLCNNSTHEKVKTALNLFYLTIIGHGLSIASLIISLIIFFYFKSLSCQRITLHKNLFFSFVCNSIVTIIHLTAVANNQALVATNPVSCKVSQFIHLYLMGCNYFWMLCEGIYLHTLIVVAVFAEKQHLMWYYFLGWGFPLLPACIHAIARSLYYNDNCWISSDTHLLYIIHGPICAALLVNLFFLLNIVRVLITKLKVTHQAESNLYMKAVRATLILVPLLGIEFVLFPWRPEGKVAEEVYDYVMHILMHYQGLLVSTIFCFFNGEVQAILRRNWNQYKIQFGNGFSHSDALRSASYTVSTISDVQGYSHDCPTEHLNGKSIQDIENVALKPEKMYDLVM", "sequence (Q9JJ74 27-148)": "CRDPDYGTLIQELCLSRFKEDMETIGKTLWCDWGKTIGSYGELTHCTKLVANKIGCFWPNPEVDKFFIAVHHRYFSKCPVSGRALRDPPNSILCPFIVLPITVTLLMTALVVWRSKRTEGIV", "experiment": "pH dependency of 125I-CGRP binding to CLR/RAMP1 membranes", "conditions": "pH 5.5, relative to pH 7.5 (100%)"}, "HEK-CLR-RAMP1 cells [4]": {"test_system": "HEK-CLR-RAMP1 cells", "experiment": "CGRP-induced Ca2+ signaling, desensitization and resensitization", "format": "cell-based, human", "outline": "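HEK-CLR-RAMP1 cells were loaded with Fura-2AM; [Ca2+]i read at 37°C. Single challenge used CGRP 30 nM. For desensitization/resensitization: CGRP 100 nM or vehicle (1 h, 37°C), wash, 0–6 h recovery, CGRP 30 nM rechallenge. Variants: SM-19712 10 μM (20–60 min preincubation, kept throughout); ECE-1 or non-targeting siRNA pools, 72 h; transient ECE-1a-d-GFP. Response given as % of vehicle-treated cells, n ≥ 3.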"}, "SK-N-MC cells": {"test_system": "SK-N-MC cells", "experiment": "CGRP-induced Ca2+ signaling, desensitization and resensitization", "format": "cell-based, human", "conditions": "challenge 100 nM", "outline": "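SK-N-MC cells (endogenous CLR/RAMP1) were loaded with Fura-2AM for [Ca2+]i at 37°C. Single challenge used CGRP 100 nM. Desensitization: CGRP 100 nM or vehicle (1 h, 37°C), wash, CGRP-free recovery (4 h for resensitization), then CGRP 100 nM rechallenge. SM-19712 10 μM or DMSO was preincubated 20–60 min and kept throughout. Response was expressed as % of vehicle-treated cells.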"}, "[5]": {"test_system": "HEK-CLR-RAMP1 cells expressing ECE-1c-HSV", "experiment": "Cell surface ECE-1c-HSV by flow cytometry", "format": "cell-based, human", "conditions": "CGRP 100 nM, 30 min, 37°C", "outline": "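HEK-CLR-RAMP1 cells transiently expressing ECE-1c-HSV were bound with goat anti-HSV (1 h, 4°C), washed, and exposed to CGRP 100 nM or vehicle (30 min, 37°C). They were then stained with FITC anti-goat (1:200, 1 h, 4°C) and analysed by flow cytometry. Secondary-only background was subtracted; surface signal was expressed relative to 4°C cells (100%).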"}, "rhECE-1": {"test_system": "rhECE-1", "experiment": "rhECE-1", "conditions": "human, 37°C, up to 720 min"}, "HEK-AT1AR cells": {"test_system": "HEK-AT1AR cells", "experiment": "Resensitization of ATII-induced Ca2+ signaling", "format": "cell-based, human", "conditions": "ATII 100 nM 1 h 37°C, wash, 2 h recovery, challenge 100 nM; unpublished data; mean ± SE", "outline": "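HEK-AT1AR cells were exposed to ATII (100 nM) or vehicle for 1 h at 37°C, washed, and allowed to recover in agonist-free medium at 37°C. They were then rechallenged with ATII (100 nM) while [Ca2+]i was measured. The [Ca2+]i change is expressed as % of the vehicle-pretreated response. Inhibitor (10 μM) or DMSO was preincubated 20–60 min and kept in buffers throughout. Mean ± SE, n ≥ 3.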"}, "[6]": {"conditions": "peptide 250 μM, rhECE-1 83 nM, 37°C, HPLC"}},
  "note": "Entries after “also recorded” stand apart in the source; their conditions may differ. Where a SMILES comes first, the peptide text is derived from it.",
  "data": [
    {"compound": "NC(N)=NCCC[C@H](NC(=O)[C@H](Cc1ccccc1)NC(=O)[C@@H]1CCCN1C(=O)[C@H](CO)NC(=O)[C@H](Cc1ccccc1)NC(=O)CNC(=O)[C@@H]1CCCN1C(=O)[C@@H]1CCCN1C(=O)[C@@H](N)CCCN=C(N)N)C(=O)O", "note": "[BK, bradykinin] (H-RPPGFSPFR-OH)", "values": [
      {"measurement": "Degradation of peptide by 83 nM rhECE-1 at pH 5.5 or 7.4", "setting": "[1]; [6]", "result": "degraded BK at pH 5.5 and 7.4"},
      {"measurement": "pH dependence of the rate of degradation by rhECE-1", "setting": "[1]; rhECE-1 83 nM, pH 5.5 versus pH 7.4, 37°C, HPLC", "result": "faster at pH 5.5"}
    ]},
    {"compound": "CO/C1=C\\C(C)=C\\[C@@H](C)[C@@H](O)[C@@H](C)C/C(C)=C/C=C/[C@H](OC)[C@@H]([C@@H](C)[C@@H](O)[C@H](C)[C@@]2(O)C[C@@H](O)[C@H](C)[C@@H](C(C)C)O2)OC1=O", "note": "[bafilomycin A1]", "values": [
      {"measurement": "Effect on degradation of internalized 125I-His8-CGRP", "setting": "HEK-CLR-RAMP1 cells [2]", "result": "prevented degradation"},
      {"measurement": "Effect on localization of CLR (RAMP1) and β-arrestin2 during recovery", "setting": "[3]", "result": "caused retention of CLR, RAMP1, and β-arrestin2 in endosomes for up to 4 h recovery"},
      {"measurement": "Effect on desensitization of BK-induced Ca2+ signaling", "setting": "HEK cells; bafilomycin A1 0.15 or 1 μM", "result": "had no effect"},
      {"measurement": "Effect on resensitization of BK-induced Ca2+ signaling", "setting": "HEK cells; bafilomycin A1 0.15 or 1 μM, 0–120 min recovery", "result": "had no effect"}
    ]},
    {"compound": "CC(C)C[C@H](NP(=O)(O)O[C@@H]1O[C@@H](C)[C@H](O)[C@@H](O)[C@H]1O)C(=O)N[C@@H](Cc1c[nH]c2ccccc12)C(=O)O", "note": "[phosphoramidon]", "values": [
      {"measurement": "Effect on response to a single BK challenge ([Ca2+]i)", "setting": "HEK cells", "result": "did not affect responses to a single BK challenge"}
    ]},
    {"compound": "O=C(O)CNC(=O)C(CS)Cc1ccccc1", "note": "(centres unmarked) [thiorphan]", "values": [
      {"measurement": "Effect on response to a single BK challenge ([Ca2+]i)", "setting": "HEK cells", "result": "did not affect responses to a single BK challenge"}
    ]},
    {"compound": "Calcitonin gene-related peptide [CGRP]", "values": [
      {"measurement": "Bonds hydrolysed by rhECE-1 (major products separated by HPLC)", "setting": "[1]; pH 5.5, products CGRP[15–26], CGRP[27–37], CGRP[1–24], CGRP[1–26]", "result": "Gly^14-Leu^15, Lys^24-Asp^25, and Asn^26-Phe^27"},
      {"measurement": "Degradation of peptide by rhECE-1 at endosomal pH 5.5", "setting": "[1]; peptide 250 μM, rhECE-1 83 or 415 nM, 37°C, 50 mM MES-KOH pH 5.5, 0–720 min, reversed-phase HPLC", "result": "degraded CGRP in a concentration-dependent manner"},
      {"measurement": "Degradation of peptide by rhECE-1 at extracellular fluid pH 7.4", "setting": "[1]; peptide 250 μM, rhECE-1, 37°C, 50 mM Tris-HCl pH 7.4, reversed-phase HPLC", "result": "minimal"},
      {"measurement": "Peptide bound to CLR/RAMP1 at endosomal pH 5.5", "setting": "CLR/RAMP1", "result": "~20", "unit": "%"},
      {"measurement": "Desensitization of CGRP-induced Ca2+ signals by preincubation with agonist", "setting": "HEK-CLR-RAMP1 cells [4]; CGRP 100 nM 1 h 37°C, 0 h recovery, challenge 30 nM", "result": "complete desensitization"},
      {"measurement": "Resensitization of responses to CGRP in cells with active ECE-1", "setting": "HEK-CLR-RAMP1 cells [4]; CGRP 100 nM 1 h, wash, 0–6 h recovery, challenge 30 nM", "result": "fully resensitized at 4–6 h recovery"},
      {"measurement": "Resensitization of CGRP-induced Ca2+ signaling, HEK cells expressing CLR/RAMP1 alone (control)", "setting": "HEK-CLR-RAMP1 cells [4]; after 2 h recovery, mean ± SE", "result": "33 ± 2", "unit": "%"},
      {"measurement": "Resensitization of CGRP-induced Ca2+ signaling, cells overexpressing ECE-1c", "setting": "HEK-CLR-RAMP1 cells [4]; at 2 h recovery, mean ± SE", "result": "75 ± 5", "unit": "%"},
      {"measurement": "Desensitization of responses to CGRP by preincubation with agonist", "setting": "SK-N-MC cells; CGRP 100 nM 1 h 37°C", "result": "completely desensitized"},
      {"measurement": "Resensitization of responses to CGRP", "setting": "SK-N-MC cells; after 4 h recovery, mean ± SE", "result": "54 ± 5", "unit": "%"},
      {"measurement": "Effect on constitutive endocytosis of ECE-1c-HSV (cell surface ECE-1c)", "setting": "[5]", "result": "did not affect this endocytosis"}
    ]},
    {"compound": "SCNTATCVTHRLAGLLSRSGGVVKDNFVPTNVGSEAF-NH2", "values": [
      {"measurement": "cleaved bond", "setting": "rhECE-1", "result": "Gly14-Leu15, major; also recorded: Lys24-Asp25, major; also recorded: Asn26-Phe27, major"}
    ]},
    {"compound": "angiotensin (AT) I (DRVYIHPFHL; Angiotensin-1; UniProt P01019 25-34, looked up) [ATI]", "values": [
      {"measurement": "Degradation of peptide by 83 nM rhECE-1 at pH 5.5 or 7.4", "setting": "[1]; [6]", "result": "degraded ATI under the same conditions"}
    ]},
    {"compound": "angiotensin II (DRVYIHPF; Angiotensin-2; UniProt P01019 25-32, looked up) [ATII]", "values": [
      {"measurement": "Degradation of peptide by 83 nM rhECE-1 at pH 5.5 or 7.4", "setting": "[1]; [6]", "result": "no detectable degradation at up to 480 min"}
    ]},
    {"compound": "angiotensin II [ATII]", "values": [
      {"measurement": "Resensitization of ATII-induced Ca2+ signaling at 2 h", "setting": "HEK-AT1AR cells", "result": "96 ± 3", "unit": "%"}
    ]}
  ]
}
